Test results: ChEMBL document CHEMBL3745654, “N-Alkylated arylsulfonamides of (aryloxy)ethyl piperidines: 5-HT(7) receptor selectivity versus multireceptor profile” (Bioorg Med Chem, 2016)

Legend:
[1] = target: T1, 5-hydroxytryptamine receptor 7 (Homo sapiens, UniProt P34969); assay: Displacement of [3H]-5-CT from human 5-HT7B receptor expressed in HEK293 cells incubated for 1 hr; assay type: cell-based
In short: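 Membranes from HEK293 cells stably expressing human 5-HT7b receptor, with [3H]-5-CT (39.2 Ci/mmol). Buffer: 50 mM Tris-HCl, 4 mM MgCl2, pargyline, 0.1% ascorbate. Incubation 1 h at 37 °C, then rapid filtration and counting of filter radioactivity. Non-specific binding defined with 5-HT. Triplicates at 7–8 concentrations (10^-11 to 10^-4 M). Ki by Cheng–Prusoff.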

[2] = target: T2, 5-hydroxytryptamine receptor 1A (Homo sapiens, UniProt P08908); assay: Displacement of [3H]-8-OH-DPAT from human 5-HT1A receptor expressed in HEK293 cells incubated for 1 hr; assay type: cell-based
T2 sequence (P08908 whole entry): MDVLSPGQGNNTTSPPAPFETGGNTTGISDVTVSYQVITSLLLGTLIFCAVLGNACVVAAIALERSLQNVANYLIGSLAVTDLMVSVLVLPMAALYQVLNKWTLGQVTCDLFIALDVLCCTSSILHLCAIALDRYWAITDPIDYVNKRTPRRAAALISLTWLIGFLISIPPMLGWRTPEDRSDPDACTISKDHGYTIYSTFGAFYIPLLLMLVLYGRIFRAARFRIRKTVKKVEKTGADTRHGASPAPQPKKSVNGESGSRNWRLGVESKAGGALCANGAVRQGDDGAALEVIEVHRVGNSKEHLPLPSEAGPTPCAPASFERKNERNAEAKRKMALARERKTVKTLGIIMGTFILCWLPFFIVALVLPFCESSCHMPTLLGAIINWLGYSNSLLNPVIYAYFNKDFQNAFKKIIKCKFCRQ
In short: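 Membranes from HEK293 cells stably expressing human 5-HT1A receptor, with [3H]-8-OH-DPAT (187 Ci/mmol). Buffer: 50 mM Tris-HCl, 0.1 mM EDTA, 4 mM MgCl2, pargyline, 0.1% ascorbate. Incubation 1 h at room temperature, then filtration. Non-specific binding defined with 5-HT. Triplicates at 7–8 concentrations. Ki by Cheng–Prusoff.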

[3] = target: 5-hydroxytryptamine receptor 2A (Homo sapiens, UniProt P28223); assay: Displacement of [3H]-ketanserin from human 5-HT2A receptor expressed in HEK293 cells incubated for 1 hr; assay type: cell-based
In short: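 Membranes from HEK293 cells stably expressing human 5-HT2A receptor, with [3H]-ketanserin (66.9 Ci/mmol). Incubation 1 h at 37 °C, then rapid filtration and counting. Triplicates at 7–8 concentrations (10^-11 to 10^-4 M). Ki by Cheng–Prusoff; means of at least three experiments.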

[4] = target: T1, 5-hydroxytryptamine receptor 7; assay: Antagonist activity at human 5-HT7B receptor expressed in HEK293 cells assessed as inhibition of 5-carboxamidotryptamine-induced cAMP production; assay type: functional, cell-based
In short: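 HEK293 cells stably expressing human 5-HT7b receptor. Compound's ability to inhibit cAMP production induced by 10 nM 5-CT was measured in triplicate at 8 concentrations (10^-11 to 10^-4 M). Kb = IC50/(1 + A/EC50), where A is agonist concentration.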

[5] = target: Sodium-dependent serotonin transporter (Rattus norvegicus) (UniProt P31652); assay: Displacement of [3H]-citalopram from rat cerebral cortex SERT at 1 uM; assay type: tissue-based
[6] = target: T3, Muscarinic acetylcholine receptor M1 (Homo sapiens) (UniProt P11229); assay: Displacement of [3H]-pirenzepine from human recombinant muscarinic M1 receptor expressed in CHO cells at 1 uM after 60 mins by Scintillation counting method; assay type: cell-based
T3 sequence (whole entry): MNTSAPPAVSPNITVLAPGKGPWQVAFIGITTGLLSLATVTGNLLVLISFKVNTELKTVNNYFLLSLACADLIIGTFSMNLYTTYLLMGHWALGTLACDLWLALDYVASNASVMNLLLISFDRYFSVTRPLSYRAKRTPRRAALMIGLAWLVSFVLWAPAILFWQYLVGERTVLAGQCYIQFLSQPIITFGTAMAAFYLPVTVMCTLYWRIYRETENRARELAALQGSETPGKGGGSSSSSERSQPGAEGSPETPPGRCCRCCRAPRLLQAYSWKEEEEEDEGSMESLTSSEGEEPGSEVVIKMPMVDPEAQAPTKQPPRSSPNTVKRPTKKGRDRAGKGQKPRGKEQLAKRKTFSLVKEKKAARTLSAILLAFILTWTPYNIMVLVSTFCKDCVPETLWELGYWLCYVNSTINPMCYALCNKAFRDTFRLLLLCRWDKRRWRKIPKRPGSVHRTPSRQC

[7] = target: T4, 5-hydroxytryptamine receptor 2C (Homo sapiens) (UniProt P28335); assay: Displacement of [3H]-mesulergine from human recombinant serotonin 5-HT2C receptor expressed in HEK293 cells at 1 uM incubated for 120 mins by scintillation counting method; assay type: cell-based
T4 sequence (whole entry): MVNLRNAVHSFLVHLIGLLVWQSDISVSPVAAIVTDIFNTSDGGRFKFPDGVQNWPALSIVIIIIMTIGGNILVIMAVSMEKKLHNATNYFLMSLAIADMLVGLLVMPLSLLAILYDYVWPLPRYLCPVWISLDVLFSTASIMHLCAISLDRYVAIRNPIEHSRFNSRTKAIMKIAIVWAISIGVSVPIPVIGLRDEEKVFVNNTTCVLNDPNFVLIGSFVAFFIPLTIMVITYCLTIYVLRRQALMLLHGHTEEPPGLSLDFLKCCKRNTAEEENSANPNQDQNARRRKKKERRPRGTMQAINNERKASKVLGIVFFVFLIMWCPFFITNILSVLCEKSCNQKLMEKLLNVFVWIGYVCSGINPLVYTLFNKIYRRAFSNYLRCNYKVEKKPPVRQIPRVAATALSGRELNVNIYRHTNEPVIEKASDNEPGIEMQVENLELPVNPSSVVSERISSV

[8] = Half life in mouse liver microsomes at 20 uM at pH 7.4 incubated for 15 mins by UPLC/MS analysis in presence of NADPH; assay type: ADME
In short: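 Compound (20 µM) incubated with mouse liver microsomes (0.2 mg/ml) in 100 mM potassium phosphate, pH 7.4, 37 °C. Reaction started with NADPH-regenerating system; blank without NADPH run in parallel. Sampling at 5, 15, 30 and 60 min (some to 120 min), in duplicate. Levallorphan internal standard; UPLC/MS quantitation. t1/2 from ln % remaining vs time.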

Chain of Sodium-dependent serotonin transporter (Rattus norvegicus) (P31652 whole entry): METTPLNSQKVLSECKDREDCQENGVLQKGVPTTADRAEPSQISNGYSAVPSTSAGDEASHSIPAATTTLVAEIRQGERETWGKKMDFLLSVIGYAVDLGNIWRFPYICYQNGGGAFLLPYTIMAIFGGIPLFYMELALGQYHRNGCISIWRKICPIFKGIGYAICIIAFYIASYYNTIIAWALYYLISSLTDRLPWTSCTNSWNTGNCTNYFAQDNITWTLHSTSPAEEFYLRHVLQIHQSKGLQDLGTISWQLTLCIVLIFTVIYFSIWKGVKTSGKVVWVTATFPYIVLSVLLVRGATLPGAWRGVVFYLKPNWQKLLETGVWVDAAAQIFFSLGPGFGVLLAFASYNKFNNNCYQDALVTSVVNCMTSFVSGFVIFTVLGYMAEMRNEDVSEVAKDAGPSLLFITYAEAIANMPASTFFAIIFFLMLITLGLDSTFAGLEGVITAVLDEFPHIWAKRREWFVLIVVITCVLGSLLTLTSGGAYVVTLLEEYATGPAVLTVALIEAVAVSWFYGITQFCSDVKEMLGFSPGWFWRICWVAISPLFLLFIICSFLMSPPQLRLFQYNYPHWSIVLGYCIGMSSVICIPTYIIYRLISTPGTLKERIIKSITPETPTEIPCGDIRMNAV
T1 sequence (P34969 whole entry): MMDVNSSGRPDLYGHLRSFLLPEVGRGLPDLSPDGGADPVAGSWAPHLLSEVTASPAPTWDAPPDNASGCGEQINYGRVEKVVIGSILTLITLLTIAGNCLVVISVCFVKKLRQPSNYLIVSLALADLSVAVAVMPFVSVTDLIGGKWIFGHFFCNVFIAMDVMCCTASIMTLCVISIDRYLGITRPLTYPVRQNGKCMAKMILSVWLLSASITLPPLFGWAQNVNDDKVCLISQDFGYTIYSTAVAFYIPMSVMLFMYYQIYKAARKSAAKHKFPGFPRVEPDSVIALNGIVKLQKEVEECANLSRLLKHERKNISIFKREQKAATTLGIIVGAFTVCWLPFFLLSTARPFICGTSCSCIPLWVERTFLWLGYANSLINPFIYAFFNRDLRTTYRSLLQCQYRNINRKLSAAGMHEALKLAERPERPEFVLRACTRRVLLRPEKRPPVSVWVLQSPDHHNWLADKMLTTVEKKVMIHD
Chain of 5-hydroxytryptamine receptor 2A (P28223 whole entry): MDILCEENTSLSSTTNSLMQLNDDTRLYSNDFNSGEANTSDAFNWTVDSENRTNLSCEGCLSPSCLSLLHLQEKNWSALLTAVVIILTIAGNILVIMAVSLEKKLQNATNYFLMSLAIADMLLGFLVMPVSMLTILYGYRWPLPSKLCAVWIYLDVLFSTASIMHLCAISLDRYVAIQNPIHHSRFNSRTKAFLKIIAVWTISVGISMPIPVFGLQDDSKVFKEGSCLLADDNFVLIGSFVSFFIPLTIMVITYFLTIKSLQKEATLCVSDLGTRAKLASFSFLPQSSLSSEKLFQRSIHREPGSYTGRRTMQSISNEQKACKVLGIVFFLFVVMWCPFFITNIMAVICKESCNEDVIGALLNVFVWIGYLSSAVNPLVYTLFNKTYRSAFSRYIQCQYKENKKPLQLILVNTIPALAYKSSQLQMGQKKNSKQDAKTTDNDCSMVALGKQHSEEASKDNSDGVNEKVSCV

Cn1cc(S(=O)(=O)N(CC2CC2)C2CCN(CCOc3ccccc3C(C)(C)C)CC2)cn1
Ki [1]: 49 nM
Ki [2]: 17800 nM
Ki [3]: 1480 nM
Kb [4]: 64 nM
inhibition [5]: < 20%
inhibition [6]: < 17%
inhibition [7]: < 17%
half-life at 20 µM [8]: 44.5 min

CN(C1CCN(CCOc2ccccc2-c2ccccc2)CC1)S(=O)(=O)c1cnn(C)c1
Ki [1]: 7 nM
Ki [2]: 80 nM
Ki [3]: 58 nM
Kb [4]: 41 nM
inhibition [5]: < 20%
inhibition [6]: < 17%
inhibition [7]: < 17%
half-life at 20 µM [8]: 26.2 min

CN(C1CCN(CCOc2ccccc2C(C)(C)C)CC1)S(=O)(=O)c1cnn(C)c1
Ki [1]: 58 nM
Ki [2]: 9630 nM
Ki [3]: 557 nM
Kb [4]: 82 nM
inhibition [5]: < 20%
inhibition [6]: < 17%
inhibition [7]: < 17%
half-life at 20 µM [8]: 20 min

Cn1cc(S(=O)(=O)N(CC2CC2)C2CCN(CCOc3ccccc3-c3ccccc3)CC2)cn1
Ki [1]: 10 nM
Ki [2]: 159 nM
Ki [3]: 30 nM
Kb [4]: 79 nM
inhibition [5]: < 20%
inhibition [6]: < 17%
inhibition [7]: < 17%
half-life at 20 µM [8]: 62 min
